High-throughput results as filed in PubChem BioAssay.
PAFAH2 inh: PAFAH2 (human) inhibition; Q99487; recombinant PAFAH2, FP-rhodamine activity probe, fluorescence polarization; inhibition, % at 3.39 µM; 340,000 compounds, 0.99% hits;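 active = inhibition above the mean over all tested compounds plus 3 SD, cut at about 30% in these data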;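 note: inhibitors block probe labeling of enzyme so polarization drops; 0% = enzyme with DMSO and 100% = wells lacking PAFAH2 protein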
PAFAH1B2 inh: blocks human PAF acetylhydrolase 1b catalytic subunit 2 | 340,000 compounds, 1.2% hits | P68402 | AID 492953 | recombinant PAFAH1B2, FP-rhodamine activity probe, fluorescence polarization | inhibition, % at 3.39 µM;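 active = inhibition above the mean of all tested compounds plus 3 SD, cut at about 24% in these data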;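 note: 0% = enzyme with DMSO and 100% = wells lacking PAFAH1B2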
pPAFAH inh: inhibitors of human plasma PAF acetylhydrolase (pPAFAH); recombinant pPAFAH, FP-rhodamine probe fluorescence polarization; inhibition, % at 3.39 µM; 330,000 compounds, 1.5% hits; AID 463082;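 active = inhibition above the mean inhibition across the screen plus 3 SD, cut at about 25% in these data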;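 note: inhibitors block binding of the rhodamine activity-based probe so polarization drops; 0% = enzyme with DMSO and 100% = wells lacking pPAFAH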
Target sequence (Q13093 whole entry, looked up): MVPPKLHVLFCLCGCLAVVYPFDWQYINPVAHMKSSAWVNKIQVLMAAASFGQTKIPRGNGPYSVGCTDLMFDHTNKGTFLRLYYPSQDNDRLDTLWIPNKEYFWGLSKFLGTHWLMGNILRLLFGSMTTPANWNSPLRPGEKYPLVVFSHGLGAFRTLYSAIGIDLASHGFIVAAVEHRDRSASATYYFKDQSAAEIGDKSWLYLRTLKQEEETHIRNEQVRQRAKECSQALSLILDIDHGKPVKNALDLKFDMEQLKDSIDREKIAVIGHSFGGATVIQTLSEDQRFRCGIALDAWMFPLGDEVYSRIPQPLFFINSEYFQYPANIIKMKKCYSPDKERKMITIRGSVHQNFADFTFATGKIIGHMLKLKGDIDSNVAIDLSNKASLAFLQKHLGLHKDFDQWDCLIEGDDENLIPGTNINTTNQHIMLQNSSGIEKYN
ABHD4 inh: ABHD4 (mouse) inhibition, primary FP screen; 370,000 compounds, 0.54% hits; inhibition, % at 8.92 µM; AID 720543; purified mABHD4, FP-Rh probe fluorescence polarization;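 active = inhibition exceeding the mean over every tested compound plus 3 SD, cut at about 30% in these data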;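 note: 0% = plate median of compound wells and 100% = S159A mutant with DMSO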
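Material: mouse ABHD4 enzyme, wild type; Benchmarks: S159A mutant high control, sample median low control; Buffer or medium: HEPES pH 7.0, NaCl, Pluronic buffer; Signal: fluorescence polarization; Read-out: percent inhibition of probe binding, normalized to plate controls; Timing: pre-incubation 45 min, probe exposure 60 min, at 25 °C; Dosing: 8.92 µM, single dose.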
HTRA1 inh: HTRA1 (human) protease inhibition | Q92743 | recombinant HTRA1, FP-rhodamine activity-based probe, fluorescence polarization | inhibition, % at 5.96 µM | 340,000 compounds, 0.5% hits | AID 504803; in the data active = inhibition above about 36%;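 note: 0% = enzyme with DMSO and 100% = wells lacking enzyme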
PAFAH1B3 FP inh: PAFAH1B3 (human) inhibition; recombinant PAFAH1B3, FP-rhodamine probe, fluorescence polarization; inhibition, % at 3.39 µM; Q15102; 340,000 compounds, 0.28% hits; AID 492972;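 active = inhibition above the screen-wide average of all tested compounds plus 3 SD, cut at about 25% in these data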;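 note: 0% = enzyme with DMSO only and 100% = wells lacking PAFAH1B3 protein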
Target sequence (Q15102 whole entry, looked up): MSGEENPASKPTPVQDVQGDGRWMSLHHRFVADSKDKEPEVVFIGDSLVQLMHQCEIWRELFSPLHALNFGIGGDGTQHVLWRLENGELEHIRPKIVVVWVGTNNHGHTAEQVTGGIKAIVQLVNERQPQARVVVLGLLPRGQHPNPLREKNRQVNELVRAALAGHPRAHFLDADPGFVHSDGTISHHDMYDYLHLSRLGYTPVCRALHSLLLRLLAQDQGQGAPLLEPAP
Numbers without * were called inactive; / = not tested or not shown. The list is not random: actives were taken first. Their share in the collection is about 2.8%.

SMILES | PAFAH2 inh | PAFAH1B2 inh | pPAFAH inh | ABHD4 inh | HTRA1 inh | PAFAH1B3 FP inh
Clc1ccc(SCc2cc(-c3ccccc3)no2)cc1 | 1 | 42* | -1 | -16 | -7 | 4
Cc1ccc(NS(=O)(=O)c2cccc(C(=O)Nc3cc(C)on3)c2)cc1 | -5 | 3 | 33* | -6 | -20 | 3
CCOc1ccc(NC(=O)c2ccc(CNc3c(N4CCCC4)c(=O)c3=O)cc2)cc1 | 1 | -1 | 5 | 3 | 2 | 2
O=C1OC(c2cccs2)=N/C1=C\c1ccc(-c2cccc(Cl)c2)o1 | 5 | 2 | 30* | 7 | -23 | 0
CCc1c(C)nc2ncnn2c1N1CCCC(C(=O)NCc2cccs2)C1 (stereo not drawn) | 4 | -2 | -2 | -4 | 6 | 2
O=C(CCn1nnc2ccccc21)N1CCN(c2ccccc2F)CC1 | / | / | / | 10 | / | /
Cc1ccc(C(CCN(Cc2ccccc2)C(=O)c2ccco2)c2ccco2)cc1 (stereo not drawn) | 15 | -4 | 30* | -12 | -43 | 1
O=C(O)c1cccc(NC(CNS(=O)(=O)c2ccc(Cl)cc2)c2ccccc2)c1 (stereo not drawn) | 18 | 75* | 26* | 2 | -19 | 11
CC1(OC(=O)C2CCCC2)C(=O)C=C2C=C(c3ccsc3)N(Cc3ccco3)C=C2C1=O (stereo not drawn) | -2 | -1 | 31* | / | 25 | -4
COc1cc(/C=N/NC(N)=O)ccc1OC(=O)c1cccs1 | 1 | 1 | 9 | -1 | 7 | 1
O=S(=O)(c1ccccc1Br)N(Cc1cn(CC2CCCCC2)nn1)C1CC1 | / | / | / | 10 | / | /
CC1CCN(S(=O)(=O)c2ccc(NC(=O)c3ccco3)cc2)CC1 | -11 | 27* | -5 | -3 | -15 | 9
O=C(c1ccc(F)cc1Cl)N(Cc1ccccn1)CC1CCCO1 (stereo not drawn) | / | / | / | -1 | / | /
CC(=O)N1C(C)(C)CC(=NOC(=O)c2ccc(C)cc2)CC1(C)C | 83* | 0 | 25* | 4 | -5 | 10
CC(=O)c1c(C(C)=O)c(C)n(-c2ccc(C(=O)O)cc2)c1C | -5 | 2 | -1 | 1 | -7 | 5
Cc1ccc(Oc2ccc(S(=O)(=O)Nc3ccc(C(=O)O)cc3)cc2)cc1 | -3 | 7 | 29* | -53 | -6 | 0
O=C(N1CCN(c2ccccn2)CC1)C(Cl)(Cl)Cl | 8 | 2 | -6 | -3 | -4 | 3
CC[C@H](C)Cc1cn([C@@H](CCCN=C(NC(=O)OC(C)(C)C)NC(=O)OC(C)(C)C)C(=O)NCCCCCCCCCCC(=O)N2CCN(C(=O)OC(C)(C)C)CC2)nn1 | 4 | 12 | 9 | / | -30 | 27*
CCCCC(CC)CNC(=O)CN(C)S(=O)(=O)c1cccc2nsnc12 (stereo not drawn) | 6 | 25* | 3 | -5 | 1 | 9
C[C@H]1[C@@H](OC(=O)NCc2cccc(Cl)c2)CC[C@@]23CCCN2C(=O)CCC[C@@H]13 | / | / | / | 2 | / | /
COc1ccccc1NC(=O)c1ccc(NC(=O)COC(=O)C2CC2C)cc1 (stereo not drawn) | 43* | 1 | 34* | -11 | -13 | 3
Cc1ccc(CNS(=O)(=O)c2ccc3c(c2)NC(=O)CO3)cc1 | -9 | 26* | 3 | 9 | 6 | 10
O=C(COC(=O)c1cc(Cl)ccc1Cl)NC1CCCC1 | 13 | 3 | 4 | -6 | -4 | -1
O=C(CNC(c1ccccc1)c1ccccc1)Nc1ccccc1-c1ccccc1 | -4 | -1 | -6 | -30 | -49 | 4
N#C/C(=C\c1coc2ccccc2c1=O)C(N)=S | -4 | -5 | -1 | -8 | -10 | -8
SMILES | PAFAH2 inh | PAFAH1B2 inh | pPAFAH inh | ABHD4 inh | HTRA1 inh | PAFAH1B3 FP inh
COc1ccc(OC)c(NC(=O)COC(=O)c2ccc(S(=O)(=O)N3CCOCC3)cc2)c1 | -3 | 1 | 1 | -1 | 4 | 4
Cc1cc2c(cc1S(=O)(=O)NCc1ccccc1)NC(=O)CO2 | 0 | 11 | 8 | 4 | 6 | 0
Cc1ccc(CCNS(=O)(=O)c2ccc(C)cc2)cc1 | -5 | 26* | 19 | -9 | -20 | 3
O=C(Nc1ccc2c(c1)CCC2)Nc1ccc2c(c1)OCO2 | 2 | 2 | 25* | 3 | 11 | 7
CCN(CC)c1ccc(/C=C2\CCC(/C=N/NC(=O)c3ccc(=O)n(C)c3)=C2N2CCOCC2)cc1 | -1 | 3 | 29* | -1 | 8 | 5
O=C1NC(=Nc2ccccc2)SC1Cc1cccc(Cl)c1Cl (stereo not drawn) | 0 | 1 | 29* | 0 | -6 | 1
NC(=O)Cc1nc(-c2ccc(Br)cc2)cs1 | 5 | -1 | 0 | -3 | 0 | 7
COc1cc(NC(=O)C(OC(=O)CNC(=O)c2ccccc2)c2ccccc2)cc(C(F)(F)F)c1 (stereo not drawn) | / | / | / | -45 | / | /
Cc1ccc(CNc2ccc(N3CCOCC3)cc2)cc1 | 0 | 9 | 9 | 19 | 35 | 13
Cn1ccc(C(=O)OCC(=O)Nc2cccc3ccccc23)n1 | 50* | -3 | 0 | 3 | 2 | 13
CCC1CCC(C(=O)NNC(=O)c2cc(-c3ccco3)[nH]n2)CC1 (stereo not drawn) | 7 | 2 | 31* | 8 | 0 | 2
Cn1nc([N+](=O)[O-])c(C(C#N)c2ccccn2)c(Cl)c1=O (stereo not drawn) | 2 | -2 | -1 | 17 | 10 | 0
Cc1ccccc1CNS(=O)(=O)c1ccc2c(c1)C(C)(C)C(=O)N2C | -2 | -2 | 7 | 6 | -4 | 4
CCN(CC)C(=O)CNc1nnnn1-c1ccccc1 | / | / | / | 3 | / | /
Cc1onc(C(=O)N2CCN(C(c3ccc(Cl)cc3)c3ccc(Cl)cc3)CC2)c1[N+](=O)[O-] | / | / | / | -3 | / | /
COc1ccc([C@H]2[C@H](C(=O)C(C)(C)C)N3N=Cc4ccccc4C3[C@]23N=C(c2ccccc2)OC3=O)cc1 (stereo partly drawn) | 0 | 4 | -3 | 0 | -9 | 4
CCOc1ccc(N(CC(=O)Nc2c(C)n(C)n(-c3ccccc3)c2=O)S(=O)(=O)c2ccc(C(C)(C)C)cc2)cc1 | / | / | / | -1 | / | /
COc1ccc(OCc2cccc(C(=O)O)c2)cc1 | 1 | 25* | 1 | -1 | -3 | 3
